Measured values as given in PMC12977181 (Journal of natural products, 2025).
Entries after “also recorded” stand apart in the source; their conditions may differ. Read-outs that look alike come from different tables or passages of the source.

What was measured:
[1] = tested on: mice with neuropathic pain; conditions: through σ2R/TMEM97; cited from earlier work
[2] = tested on: p-eIF2α; test: Immunocytochemistry of p-eIF2α in primary mouse DRGs; type: cell-based; conditions: approximately 16 h, vs vehicle (0.01% DMSO)
In short: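 Primary mouse DRG neurons were cultured overnight in Neurobasal A, then exposed for ~16 h to test compounds (30–1000 nM) or 0.01% DMSO. Cells were formalin-fixed, blocked in 10% goat serum with 0.1% Triton X-100, and immunostained for p-eIF2α (Alexa 555) and peripherin (Alexa 488) with DAPI. p-eIF2α was quantified as mean gray intensity in peripherin-positive neurons. One-way ANOVA with Tukey's test; mean ± SEM.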

[3] = tested on: primary mouse DRG neurons; test: Functional calcium imaging in primary mouse DRG neurons; type: cell-based; conditions: 10 μM Ver E
In short: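 DRGs from an 18-week-old male Nestin-Cre × Cre-dependent GCaMP6f mouse were digested with papain (15 IU/mL) plus collagenase (2.25 mg/mL) at 37 °C for 20 min and plated at 450,000–500,000 cells/mL in Neurobasal A. Imaging ran 24 h later with FITC optics. Maximum fluorescence was taken during direct 10 μM exposure and during SOCE, against 0.1% DMSO vehicle. Unpaired two-tailed t tests; SEM; n = cells.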

[4] = tested on: HEK293 cells; test: Cytotoxicity in HEK293 cells, resazurin reduction assay; type: cell-based; conditions: 24 h; for cell death at 30 μM: resazurin (Figure 7A); for LD50: 0.03-30 μM, logarithmic nonlinear regression curve (Figure 7B)
[5] = tested on: hiPSC-derived nociceptors; test: Multiwell microelectrode array; type: cell-based, human
[6] = tested on: HEK293 cells; conditions: cited from earlier work
[7] = tested on: breast cancer cell lines; conditions: cited from earlier work

OCCCN1CCC2CC1c1cc(-c3ccc(C(F)(F)F)cc3)ccc12 (stereo not shown) [FEM-1689, reference compound]
analgesic effect, in words [1]: drives analgesic responses | p-eIF2α expression (mean gray intensity), in words ([2]; FEM-1689 30 nM): marked reduction

C#CCCC[C@H]1OC(=O)[C@H](C(C)C)N(C)C(=O)[C@@H]2CCCN2C(=O)[C@H]([C@@H](C)CC)OC(=O)[C@H]([C@@H](C)CC)N(C)C(=O)[C@H]([C@@H](C)CC)NC(=O)[C@H]1C [Ver E, veraguamide E]
p-eIF2α levels (mean gray intensity), in words ([2]; Ver E 100 nM): No observable differences | p-eIF2α levels (mean gray intensity), in words ([2]; Ver E 1000 nM): No observable differences | Maximum fluorescence during the SOCE response (mean) ([3]; 0.1% DMSO, max ΔF/F0, after reintroduction of extracellular Ca2+, vehicle mean = 2.126, no significant difference): 1.929 | DRG excitability during coapplication with thapsigargin, in words ([3]; compared to thapsigargin alone, P < 0.01): significantly increased DRG excitability | SOCE response, in words ([3]; upon reintroduction of extracellular Ca2+): no significant change | cytotoxicity, in words ([4]; 0.03 μM to 30 μM, resazurin): no evidence of cytotoxicity | cell death at 30 μM [4]: no cytotoxicity | LD50 ([4]; resazurin): no detectable LD50 | neuronal activity at 24 h, in words ([5]; 30 μM, 37 °C, 24-h time point): returning to baseline | effect on activity at 42 °C (heat ramp 37 to 42 °C), in words ([5]; 42 °C, Ver E vs vehicle (DMSO)): no significant effect; also recorded: nonsignificant decrease

C[C@@H]1CC[C@@]2(OC1)O[C@H]1[C@@H](O)[C@H]3[C@@H]4CC[C@H]5C[C@@H](O[C@@H]6O[C@H](CO)[C@H](O[C@@H]7O[C@H](CO)[C@@H](O)[C@H](O[C@@H]8OC[C@@H](O)[C@H](O)[C@H]8O)[C@H]7O[C@@H]7O[C@H](CO)[C@H](O)[C@H](O[C@@H]8O[C@H](CO)[C@@H](O)[C@H](O)[C@H]8O)[C@H]7O)[C@H](O)[C@H]6O)[C@H](O)C[C@]5(C)[C@H]4CC[C@]3(C)[C@H]1[C@@H]2C [digitonin, reference compound]
cell death at 30 μM [4]: 100% | LD50 ([4]; resazurin): 9.68 µM

veraguamide C
cytotoxicity, in words [6]: nontoxic | cytotoxicity, in words [7]: mild cytotoxicity
